Laboratory results reported in the RNAGym collection of RNA variant scans (doi:10.1126/science.aae0568).
Fewer inactive variants are shown than the library holds.

B1: tRNA (parent)
chain: GUUCCGUUGGCGUAAUGGUAACGCGUCUCCCUCCUAAGGAGAAGACUGCGGGUUCGAGUCCCGUACGGAACG

Variants of: B1
Test: yeast fitness relative to wild type (ratio to wild type); higher = fitter; tRNA-Arg(CCU), competitive growth, 37 C, YPD
How it was run: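 Amplicons of the tRNA-Arg(CCU) gene were sequenced, 100-nucleotide paired-end, from the start population and from each end population of a pooled yeast competition. The competition, in six parallel replicates, lasted 24 hours in YPD at 37°C. Fitness relative to wild type was calculated from changes in genotype frequencies. Genotypes had to have ≥ 100 starting reads, and estimates < 0.5 were set to 0.5.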

| Variant | yeast fitness |
| --- | --- |
| G18A A21C C30U | ≤ 0.5 |
| G18A A21C C33G A37U U64G | ≤ 0.5 |
| G18A A21C G23U U32A A42U G48C U64A | 0.529 |
| G18A A21C U32G | 0.614 |
| G18A A21U A37U A42U C46A G58C U64A | ≤ 0.5 |
| G18A A21U C49A C60G A70U | ≤ 0.5 |
| G18A A21U U32A C62G A65G | ≤ 0.5 |
| G18A A36C | 0.503 |
| G18A A36G A42U | 0.691 |
| G18A A37C C55U A57G | ≤ 0.5 |
| G18A A37G | 0.547 |
| G18A A37U U47A C62U | ≤ 0.5 |
| G18A A40G A70C | ≤ 0.5 |
| G18A A40G C62A A65U C66U | ≤ 0.5 |
| G18A A65C | 0.759 |
| G18A A70C | 0.74 |
| G18A A70G | 0.646 |
| G18A C22G C24G | ≤ 0.5 |
| G18A C22G C31U | 0.682 |
| G18A C22U C24G | ≤ 0.5 |
| G18A C22U C30U C33U A45C | ≤ 0.5 |
| G18A C24A C62U | 0.536 |
| G18A C24G C66U | ≤ 0.5 |
| G18A C24G G56A C66U | ≤ 0.5 |

| Variant | yeast fitness |
| --- | --- |
| G18A C24U G56A | 0.674 |
| G18A C27U C46A | 0.528 |
| G18A C27U G39A C60A | ≤ 0.5 |
| G18A C29A C49U | ≤ 0.5 |
| G18A C29U C31A | 0.575 |
| G18A C29U U35A A70U | ≤ 0.5 |
| G18A C30G C34G | ≤ 0.5 |
| G18A C30U A40G G68C | ≤ 0.5 |
| G18A C30U A45C G52C | ≤ 0.5 |
| G18A C30U C60G | ≤ 0.5 |
| G18A C31A A43G G50A A57U | 0.572 |
| G18A C31A C60A | ≤ 0.5 |
| G18A C31A G44A | 0.534 |
| G18A C31G | 0.666 |
| G18A C31U | 0.663 |
| G18A C33A G44A U64C | ≤ 0.5 |
| G18A C33G U53A | ≤ 0.5 |
| G18A C34A | ≤ 0.5 |
| G18A C34G C46A C62U A69C | ≤ 0.5 |
| G18A C55A C62G | ≤ 0.5 |
| G18A G23A C33A U64C | 0.789 |
| G18A G23C C30G A36U | ≤ 0.5 |
| G18A G25A A70G | 0.54 |
| G18A G25A C29G C34A | ≤ 0.5 |

| Variant | yeast fitness |
| --- | --- |
| G18A G25A C46U C55A | ≤ 0.5 |
| G18A G25C C49U | 0.74 |
| G18A G39U G48A C61G | ≤ 0.5 |
| G18A U19A C27U G67A | ≤ 0.5 |
| G18A U19C | 0.79 |
| G18A U19C A43U U59A | 0.538 |
| G18A U19C C27G C61A U64G | ≤ 0.5 |
| G18A U19G C60U A69C | ≤ 0.5 |
| G18A U26C | 0.648 |
| G18A U26G A42U A65G C66G G68A | ≤ 0.5 |
| G18A U32C A69C | 0.549 |
| G18A U32C A70G | 0.599 |
| G18A U47C | 0.728 |
| G18A U47C A57U | ≤ 0.5 |
| G18A U47C C62A | ≤ 0.5 |
| G18A U54C | 0.646 |
| G18A U59A | 0.76 |
| G18C A20C C22U C31U C61U | ≤ 0.5 |
| G18C A21U U26C G51C | 0.739 |
| G18C A42U G48C G68C A69U | ≤ 0.5 |
| G18C A42U G48C U64C | ≤ 0.5 |
| G18C A42U U54A G58C | 0.574 |
| G18C A57U | 0.555 |
| G18C A57U G67C | ≤ 0.5 |

| Variant | yeast fitness |
| --- | --- |
| G18C A65G | 0.62 |
| G18C C22G G38A | ≤ 0.5 |
| G18C C22G G56A | 0.568 |
| G18C C24A A36U | ≤ 0.5 |
| G18C C24G A45G C55G | 0.693 |
| G18C C24G C46A G56C G58A | ≤ 0.5 |
| G18C C24G U35C G50C C55G G67C | ≤ 0.5 |
| G18C C24U C30G | ≤ 0.5 |
| G18C C24U C66U | ≤ 0.5 |
| G18C C29U C30U A37G C49U G67A | ≤ 0.5 |
| G18C C29U C30U C49U G67A | ≤ 0.5 |
| G18C C29U C34U | ≤ 0.5 |
| G18C C29U C34U A36G G58C | ≤ 0.5 |
| G18C C30G U32C A69U | ≤ 0.5 |
| G18C C30U U32A C34G A45C U47G A57G | 0.688 |
| G18C C31G C55G A57C | ≤ 0.5 |
| G18C C31G G44C | 0.658 |
| G18C C31G G44C G48C C66U | ≤ 0.5 |
| G18C C34G A45C C66U | 0.775 |
| G18C C34U | ≤ 0.5 |
| G18C C34U A69C | ≤ 0.5 |
| G18C C60A | ≤ 0.5 |
| G18C C60U | ≤ 0.5 |
| G18C C61A | 0.627 |

| Variant | yeast fitness |
| --- | --- |
| G18C C62A C66A | ≤ 0.5 |
| G18C C62G G67U | ≤ 0.5 |
| G18C G23A G25C A37G A43C C55G C62G | ≤ 0.5 |
| G18C G23A G25C A37G A43C U54C C55G G68A | ≤ 0.5 |
| G18C G23A G25C U35C A37G A43C C55G G68A | ≤ 0.5 |
| G18C G25C U28G A42G | ≤ 0.5 |
| G18C G25C U47C | ≤ 0.5 |
| G18C G41C C62G | ≤ 0.5 |
| G18C G44A | 0.604 |
| G18C G44A G63C A65C | ≤ 0.5 |
| G18C G50A | 0.609 |
| G18C G50A C62A | ≤ 0.5 |
| G18C G52C C60U | 0.591 |
| G18C G67A A69C | ≤ 0.5 |
| G18C G68C | 0.556 |
| G18C U26A | 0.609 |
| G18C U26A A45G C66G | ≤ 0.5 |
| G18C U26G | 0.644 |
| G18C U35A A45C C62U | 0.542 |
| G18C U47C | 0.658 |
| G18U A21U G52A | ≤ 0.5 |
| G18U C34U | ≤ 0.5 |
| G18U U26A C66A A70U | 0.536 |
| G18U U26A G67C | ≤ 0.5 |

| Variant | yeast fitness |
| --- | --- |
| G18U U26A U59C C66A A70U | ≤ 0.5 |
| U19A A20C A21G C30G A43G C55G | ≤ 0.5 |
| U19A A20U U53C | ≤ 0.5 |
| U19A A21C G25C G68C | 0.752 |
| U19A A21G | 0.987 |
| U19A A36C G51C U59A | ≤ 0.5 |
| U19A A43U A45C G67C | ≤ 0.5 |
| U19A A45G G68C | ≤ 0.5 |
| U19A A45U C46U | 1.07 |
| U19A A57G | 0.931 |
| U19A C22G C24U C33G | 0.674 |
| U19A C22G C24U C33G A36G | 0.581 |
| U19A C22U A40U G51C | ≤ 0.5 |
| U19A C24A C30G C34U G52C | ≤ 0.5 |
| U19A C24G C27U C30A A36G G52C | ≤ 0.5 |
| U19A C24G C29U G52C U64G | ≤ 0.5 |
| U19A C27A C46A | 0.506 |
| U19A C27A C46A G67A | ≤ 0.5 |
| U19A C27G C31U A69U | ≤ 0.5 |
| U19A C27G G63C | 0.754 |
| U19A C27U A65U | 0.717 |
| U19A C29G U54C | ≤ 0.5 |
| U19A C29U C55A A57C U59C | ≤ 0.5 |
| U19A C29U G67C A69G | ≤ 0.5 |

| Variant | yeast fitness |
| --- | --- |
| U19A C30A | 0.812 |
| U19A C30A A43G C49U G51U C55A | 0.528 |
| U19A C30G A40C C62G C66G A69C | ≤ 0.5 |
| U19A C30U C31A G58A G67C | ≤ 0.5 |
| U19A C30U G38C | 0.694 |
| U19A C31G G44C | ≤ 0.5 |
| U19A C34G A43C | 0.534 |
| U19A C34G A57U | ≤ 0.5 |
| U19A C46U C49G | 1.07 |
| U19A C46U G48A U53C | 0.784 |
| U19A C46U G67A | 0.957 |
| U19A C49A | 0.642 |
| U19A C49A U54G U59A G63C A69G | ≤ 0.5 |
| U19A C49G G56U | 0.558 |
| U19A C49U | 1.03 |
| U19A C61A | 0.673 |
| U19A C61U | 0.983 |
| U19A G23C C30G U47A | 0.594 |
| U19A G38C G56C | ≤ 0.5 |
| U19A G39A | 0.846 |
| U19A G39A G44A | 0.873 |
| U19A G39C | 0.742 |
| U19A G48A A65U | 0.71 |
